The term IC50 denotes the concentration that inhibits the measured activity by half. The term half-life denotes the time needed for the level to fall by half in the phase considered. Usually Km stands for the substrate concentration at which the rate is half of its maximum.

The structures appear in SMILES notation. Some results are limits rather than exact numbers.

Series [1] relates to PC-3. Kind of series: Cytotoxicity in human PC3 cells assessed as reduction in cell viability at 180 nM measured after 48 hrs by SRB assay. In kind it is cell-based. The settings on record: pc-3, 48 h, 0.18 µM. Summed up:
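They were exposed for 48 h to prodrug alone at 180 nM final, without enzyme or NADH, with 25 mM Tris-HCl as vehicle control. Cells were fixed with 12.5% TCA for 1 h at 4 °C, stained with 0.4% SRB and read at 492 nm as % cell survival, in triplicate.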
For orientation: Sulforhodamine B stains cellular protein and so reports cell mass.

Series [2] is described as follows: Cytotoxicity against human PC3 cells assessed as cell viability at 9 to 150 uM measured after 48 hrs by MTT assay relative to control. In kind it is cell-based, PC-3. Conditions: read-out: Activity. In outline:
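They were treated for 48 h at 9, 18, 39, 78 and 150 µM, with 1% DMSO as vehicle control. Viability was read by MTT at 550 nm.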

Series [3] in a line: Cytotoxicity against human Hep3B cells assessed as cell viability at 9 to 150 uM measured after 48 hrs by MTT assay relative to control. The settings on record: read-out: Activity. In kind it is cell-based, Hep 3B2. In outline:
(§1)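 Hep3B and HUVEC cells were grown in high-glucose medium with 10% heat-inactivated FBS and 2 mM glutamine at 37 °C in 5% CO2. Cells were seeded at 5x10^4 per well and left 24 h to attach. They were then exposed for 48 h to 150, 75, 39, 19 and 9 µM, with 1% DMSO as vehicle control. Viability was read by MTT at 550 nm as (OD sample/OD control)×100.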
(In general: Tetrazolium dyes change colour on reduction, which living cells bring about.)

The subject of series [4] is PC-3. The experiment in a line: Cytotoxicity against human PC3 cells assessed as reduction in cell viability measured after 48 hrs in presence of Staphylococcus saprophyticus nitroreductase and NADH by SRB assay. In kind it is cell-based. The settings on record: PC-3, 48 h. Summed up: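 Prodrug at 180, 18 or 1.8 nM was premixed with Ssap-NtrB (31 µg/mL final) and NADH (600 µM final; 900 µM for CB1954) in 25 mM Tris-HCl pH 7.5, then added for 48 h under aerobic conditions. Cells were fixed with 12.5% TCA, stained with SRB and read at 492 nm, in triplicate.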

Series [5] deals with T1, Putative nitroreductase (Staphylococcus saprophyticus subsp. saprophyticus (strain ATCC 15305 / DSM20229 / NCIMB 8711 / NCTC 7292 / S-41), UniProt Q4A0P1).
T1 sequence (Q4A0P1 whole entry): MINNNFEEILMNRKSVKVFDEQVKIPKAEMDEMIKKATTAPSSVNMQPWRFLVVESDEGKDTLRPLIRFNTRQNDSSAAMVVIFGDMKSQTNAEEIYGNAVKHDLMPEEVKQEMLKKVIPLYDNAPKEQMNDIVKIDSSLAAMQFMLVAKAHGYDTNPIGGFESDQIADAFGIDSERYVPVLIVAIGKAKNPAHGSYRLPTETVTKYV
The experiment in a line: Substrate activity at Staphylococcus saprophyticus nitroreductase expressed in Escherichia coli assessed as retention time […] at 150 uM by HPLC analysis (0 to 5 mins at 20 % ACN, 15 to 22 min at 80% ACN, 27-32 AT 20% ACN). Format: ADME.

For series [6], the target named is T2, Staphylococcus saprophyticus nitroreductase (Staphylococcus saprophyticus subsp. saprophyticus (strain ATCC 15305 / DSM20229 / NCIMB 8711 / NCTC 7292 / S-41), UniProt Q4A0P1).
T2 sequence (Q4A0P1 whole entry): T1 sequence (Q4A0P1 whole entry)
The experiment in a line: Substrate activity at Staphylococcus saprophyticus nitroreductase expressed in Escherichia coli assessed as half life […] at 150 uM by HPLC analysis (0 to 5 mins at 20 % ACN, 15 to 22 min at 80% ACN, 27-32 AT 20% ACN). Format: ADME.

Series [7] is described as follows: Cytotoxicity against human HUVEC cells assessed as cell viability at 9 to 150 uM measured after 48 hrs by MTT assay relative to control. In kind it is cell-based. The settings on record: read-out: Activity. Summed up: as §1
Series [8] concerns the target T3, Oxygen-insensitive NAD(P)H nitroreductase (Escherichia coli K-12, UniProt P38489).
T3 sequence (P38489 whole entry): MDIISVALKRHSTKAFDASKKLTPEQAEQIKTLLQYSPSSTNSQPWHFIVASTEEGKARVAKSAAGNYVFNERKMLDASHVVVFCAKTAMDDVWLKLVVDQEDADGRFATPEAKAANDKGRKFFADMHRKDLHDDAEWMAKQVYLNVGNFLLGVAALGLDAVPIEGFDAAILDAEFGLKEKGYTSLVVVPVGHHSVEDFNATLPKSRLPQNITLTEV
The experiment in a line: Substrate activity at Escherichia coli nitroreductase nfsB assessed as ratio of Kcat/Km up to 80 mM using NADH as cofactor relative to CB1954/NfsB. Format: ADME.

Series [9] deals with T1, Putative nitroreductase. Kind of series: Prodrug conversion assessed Staphylococcus saprophyticus nitroreductase expressed in Escherichia coli-mediated (4-(hydroxyamino)phenyl)(morpholino)methanone metabolite formation by measuring retention time of metabolite at 100 uM incubated for 15 mins by HPLC analysis. In kind it is ADME. Conditions: 0.25 h. Summed up: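 Recombinant Ssap-NtrB, Ni-column purified, was used at 2.5 µg/mL. Substrate at 100 µM was reacted with 200 µM NADH in 25 mM Tris/Cl pH 7.5 with 10% DMSO at 25 °C for 15 min. The reaction was stopped 1:1 with cold acetonitrile and run on C18 RP-HPLC at 1 mL/min with a 20–80% ACN gradient. Peaks were detected at 254 and 340 nm.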

Series [10] concerns the target T4, Escherichia coli nitroreductase nfsB (oxygen-insensitive NAD(P)H nitroreductase) (Escherichia coli K-12, UniProt P38489).
T4 sequence (P38489 whole entry): T3 sequence (P38489 whole entry)
The experiment in a line: Substrate activity at Escherichia coli nitroreductase nfsB assessed as Km using NADH as cofactor in Tris-Cl buffer at pH 7.5 by spectrophotometric method. In kind it is ADME.

Series [11] concerns the target T1, Putative nitroreductase. The experiment in a line: Substrate activity at Staphylococcus saprophyticus nitroreductase assessed as ratio of Kcat/Km using NADPH as cofactor in presence of Tris-Cl buffer at pH 7.5 by spectrophotometric method. In kind it is ADME. In outline: (§2)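 Michaelis–Menten parameters for recombinant Ssap-NtrB were measured spectrophotometrically at 25 °C in 25 mM Tris-Cl buffer pH 7.5 containing 5% DMSO as cosolvent.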

The target in series [12] is T3, Oxygen-insensitive NAD(P)H nitroreductase. The experiment in a line: Substrate activity at Escherichia coli nitroreductase nfsB assessed as ratio of Kcat/Km using NADH as cofactor in Tris-Cl buffer at pH 7.5 by spectrophotometric method. Format: ADME.
Series [13] addresses T2, Staphylococcus saprophyticus nitroreductase. Kind of series: Substrate activity at Staphylococcus saprophyticus nitroreductase assessed as Km using NADPH as cofactor in presence of Tris-Cl buffer at pH 7.5 by spectrophotometric method. Format: ADME. Summed up: as §2
Series [14] deals with T1, Putative nitroreductase. Kind of series: Substrate activity at Staphylococcus saprophyticus nitroreductase assessed as Kcat using NADPH as cofactor in presence of Tris-Cl buffer at pH 7.5 by spectrophotometric method. Format: ADME. In outline:
as §2

In the case of `CC(=O)Nc1cc([N+](=O)[O-])cc([N+](=O)[O-])c1`, in [1], the Activity result is listed as “Non-Toxic”. In addition, the viability at 48 h, up to 150 µM in [2], in [3] and in series [7] was above 80% each time. The IC50 in [4] came out at 10.7 µM. The Retention_time in series [5] turned out to be 14.4 min. The half-life in [6] is below 6 min.

In the case of `CS(=O)(=O)OCCN(CCBr)c1c(C(=O)NCCO)cc([N+](=O)[O-])cc1[N+](=O)[O-]`, in series [8], the “fold change (FC)” value came out at 2.32.

Consider `O=C(c1ccc(NO)cc1)N1CCOCC1`, for which the Retention_time in series [9] is given as 11.71 min.

As to `NC(=O)c1cc(N(CCCl)CCCl)c([N+](=O)[O-])cc1[N+](=O)[O-]`, in series [8], the “fold change (FC)” value is 1.89. The Km in [10] stood at 2500 µM; in series [13] it was 82.4 µM. For the same molecule, the Kcat/Km turned out to be 9350 M⁻¹ s⁻¹ in series [11] and 10560 M⁻¹ s⁻¹ in series [12]. In addition, in [14], the Kcat worked out at 0.8 s⁻¹.
